# From publication PMC11027041 (RSC Advances, 2024)
# What was measured:
# [1] = test system: colon cancer cell line HCT-116; test: Cell viability assay; format: cell-based; settings: Homo sapiens, HCT-116, 72 h, read-out: Antiproliferative IC50 HCT116
# [2] = test system: melanoma cell line SK-MEL-2; test: Cell viability assay; format: cell-based; settings: Homo sapiens, SK-MEL-2, 72 h, read-out: Antiproliferative IC50 SK-MEL-2
# HDAC1 = HDAC1 (Homo sapiens, UniProt Q13547); test: In vitro HDAC enzyme assay; format: biochemical; settings: for inhibition at 0.5 µM: read-out: Inhibition% (inhibition rate, IR) against HDAC1, at a concentration of 500 nM
# Sequence of HDAC1 (Q13547 whole entry): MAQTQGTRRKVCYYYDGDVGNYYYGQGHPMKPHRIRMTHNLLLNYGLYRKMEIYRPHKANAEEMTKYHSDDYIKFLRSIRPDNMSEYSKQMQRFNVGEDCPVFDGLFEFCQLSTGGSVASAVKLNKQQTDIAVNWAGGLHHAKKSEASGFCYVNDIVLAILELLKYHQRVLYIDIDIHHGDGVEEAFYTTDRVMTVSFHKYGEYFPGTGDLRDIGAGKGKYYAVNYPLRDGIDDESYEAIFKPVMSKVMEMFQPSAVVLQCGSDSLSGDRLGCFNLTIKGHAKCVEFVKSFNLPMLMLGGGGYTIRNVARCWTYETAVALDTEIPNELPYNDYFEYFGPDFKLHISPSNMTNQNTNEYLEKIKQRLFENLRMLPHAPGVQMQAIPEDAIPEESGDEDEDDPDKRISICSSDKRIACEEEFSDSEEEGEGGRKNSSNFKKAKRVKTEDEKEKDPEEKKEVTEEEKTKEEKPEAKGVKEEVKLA
# [3] = test system: normal bone marrow cells HS-5; test: Cell viability assay; format: cell-based; settings: 72 h, read-out: Antiproliferative IC50 HS-5
# Method in brief: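 Cells grown in IMDM with 20% FBS, 100 U per mL penicillin and 100 μg per mL streptomycin, then plated in 96-well format. Test compound exposure was 72 h. Alamar blue solution (1 mM, as added) was then applied for a further 5–6 h, and […] was read at 530/590 nm. Data were normalized to vehicle, as means of three independent measurements (standard errors <20%), and IC50 was calculated.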
compound,measurement,setting,value
"O=C(CCCCCCNC(=O)c1cnc(N(c2ccccc2)c2ccccc2)nc1)NO [ACY-1215, reference compound]",IC50,[1],3.87 ± 0.11 µM
same,IC50,[2],4.5 ± 0.14 µM
"COc1ccc(CN2Cc3[nH]c4ccccc4c3C[C@H]2C(=O)NCCCCCCC(=O)NO)cc1 [Compound 9a, (S)-N-(7-(Hydroxyamino)-7-oxoheptyl)-2-(4-methoxybenzyl)-2,3,4,9-tetrahydro-1H-pyrido[3,4-b]indole-3-carboxamide]",inhibition at 0.5 µM,HDAC1; duplicate,31.8%
"COc1ccc([C@H]2N[C@H](C(=O)NCCCCCC(=O)NO)Cc3c2[nH]c2ccccc32)cc1 [Compound 9b, (1R,3S)-N-(6-(Hydroxyamino)-6-oxohexyl)-1-(4-methoxyphenyl)-2,3,4,9-tetrahydro-1H-pyrido[3,4-b]indole-3-carboxamide]",inhibition at 0.5 µM,HDAC1; duplicate,23.2%
"COc1ccc([C@H]2N[C@H](C(=O)NCCCCCCC(=O)NO)Cc3c2[nH]c2ccccc32)cc1 [Compound 9c, (1R,3S)-N-(7-(Hydroxyamino)-7-oxoheptyl)-1-(4-methoxyphenyl)-2,3,4,9-tetrahydro-1H-pyrido[3,4-b]indole-3-carboxamide]",inhibition at 0.5 µM,HDAC1; duplicate,41.3%
"O=C(CCCCCNC(=O)[C@@H]1Cc2c([nH]c3ccccc23)[C@@H](c2ccccc2)N1)NO [Compound 9d, (1R,3S)-N-(6-(Hydroxyamino)-6-oxohexyl)-1-phenyl-2,3,4,9-tetrahydro-1H-pyrido[3,4-b]indole-3-carboxamide]",inhibition at 0.5 µM,HDAC1; duplicate,39.6%
"COc1ccc(CN2[C@H](C)c3[nH]c4ccccc4c3C[C@H]2C(=O)NCCCCCC(=O)NO)cc1 [Compound 9e, (1R,3S)-N-(6-(Hydroxyamino)-6-oxohexyl)-2-(4-methoxybenzyl)-1-methyl-2,3,4,9-tetrahydro-1H-pyrido[3,4-b]indole-3-carboxamide]",inhibition at 0.5 µM,HDAC1; duplicate,58.1%
"COc1ccc(CN2[C@H](C)c3[nH]c4ccccc4c3C[C@H]2C(=O)NCCCCCCC(=O)NO)cc1 [Compound 9f, (1R,3S)-N-(7-(Hydroxyamino)-7-oxoheptyl)-2-(4-methoxybenzyl)-1-methyl-2,3,4,9-tetrahydro-1H-pyrido[3,4-b]indole-3-carboxamide]",inhibition at 0.5 µM,HDAC1; duplicate,40.8%
"O=C(CCCCCCNC(=O)[C@@H]1Cc2c([nH]c3ccccc23)[C@@H](c2ccc(Cl)cc2)N1)NO [Compound 9g, (1R,3S)-1-(4-Chlorophenyl)-N-(7-(hydroxyamino)-7-oxoheptyl)-2,3,4,9-tetrahydro-1H-pyrido[3,4-b]indole-3-carboxamide]",inhibition at 0.5 µM,HDAC1; duplicate,65.4%
"COc1ccc([C@H]2N[C@H](C(=O)NCCCCCCC(=O)NO)Cc3c2[nH]c2ccccc32)cc1OC [Compound 9h, (1R,3S)-1-(3,4-Dimethoxyphenyl)-N-(7-(hydroxyamino)-7-oxoheptyl)-2,3,4,9-tetrahydro-1H-pyrido[3,4-b]indole-3-carboxamide]",inhibition at 0.5 µM,HDAC1; duplicate,46.5%
"O=C(CCCCCCNC(=O)[C@@H]1Cc2c([nH]c3ccccc23)[C@@H](C2CC2)N1)NO [Compound 9i, (1R,3S)-1-Cyclopropyl-N-(7-(hydroxyamino)-7-oxoheptyl)-2,3,4,9-tetrahydro-1H-pyrido[3,4-b]indole-3-carboxamide]",inhibition at 0.5 µM,HDAC1; duplicate,77.3%
"COc1ccc(CN2Cc3[nH]c4ccccc4c3C[C@@H]2C(=O)NCCCCCCC(=O)NO)cc1 [Compound 13a, (R)-N-(7-(Hydroxyamino)-7-oxoheptyl)-2-(4-methoxybenzyl)-2,3,4,9-tetrahydro-1H-pyrido[3,4-b]indole-3-carboxamide]",inhibition at 0.5 µM,HDAC1; duplicate,44.3%
"COc1ccc([C@@H]2N[C@@H](C(=O)NCCCCCC(=O)NO)Cc3c2[nH]c2ccccc32)cc1 [Compound 13b, (1S,3R)-N-(6-(Hydroxyamino)-6-oxohexyl)-1-(4-methoxyphenyl)-2,3,4,9-tetrahydro-1H-pyrido[3,4-b]indole-3-carboxamide]",inhibition at 0.5 µM,HDAC1; duplicate,49.2%
"COc1ccc([C@@H]2N[C@@H](C(=O)NCCCCCCC(=O)NO)Cc3c2[nH]c2ccccc32)cc1 [Compound 13c, (1S,3R)-N-(7-(Hydroxyamino)-7-oxoheptyl)-1-(4-methoxyphenyl)-2,3,4,9-tetrahydro-1H-pyrido[3,4-b]indole-3-carboxamide]",IC50,HDAC1,47 ± 1.25 nM
same,"Inhibition% (inhibition rate, IR) against HDAC1","HDAC1; at a concentration of 500 nM, duplicate, 0.5 µM",81.6%
same,inhibition at 0.5 µM,HDAC1; duplicate,66%
"COc1ccc(CN2[C@@H](C(=O)NCCCCCC(=O)NO)Cc3c([nH]c4ccccc34)[C@@H]2C)cc1 [Compound 13e, (1S,3R)-N-(6-(Hydroxyamino)-6-oxohexyl)-2-(4-methoxybenzyl)-1-methyl-2,3,4,9-tetrahydro-1H-pyrido[3,4-b]indole-3-carboxamide]",IC50,HDAC1,53.6 ± 2.5 nM
same,inhibition at 0.5 µM,HDAC1; duplicate,84.8%
same,IC50,[3],> 50 µM
same,IC50,[1],8.34 ± 0.24 µM
same,IC50,[2],9.65 ± 0.46 µM
"COc1ccc(CN2[C@@H](C(=O)NCCCCCCC(=O)NO)Cc3c([nH]c4ccccc34)[C@@H]2C)cc1 [Compound 13f, (1S,3R)-N-(7-(Hydroxyamino)-7-oxoheptyl)-2-(4-methoxybenzyl)-1-methyl-2,3,4,9-tetrahydro-1H-pyrido[3,4-b]indole-3-carboxamide]",IC50,HDAC1,22.4 ± 0.84 nM
same,inhibition at 0.5 µM,HDAC1; duplicate,91.4%
same,IC50,[3],> 50 µM
same,IC50,[1],4.22 ± 0.12 µM
same,IC50,[2],5.7 ± 0.12 µM
"O=C(CCCCCCNC(=O)[C@H]1Cc2c([nH]c3ccccc23)[C@H](C2CC2)N1Cc1ccccc1)NO [Compound 13g, (1S,3R)-2-Benzyl-1-cyclopropyl-N-(7-(hydroxyamino)-7-oxoheptyl)-2,3,4,9-tetrahydro-1H-pyrido[3,4-b]indole-3-carboxamide]",IC50,HDAC1,10.4 ± 0.65 nM
same,inhibition at 0.5 µM,HDAC1; duplicate,98.2%
same,IC50,[3],> 50 µM
same,IC50,[1],3.2 ± 0.09 µM
same,IC50,[2],3.16 ± 0.08 µM
"O=C(CCCCCNC(=O)[C@H]1Cc2c([nH]c3ccccc23)[C@H](c2ccc(Cl)cc2)N1)NO [Compound 13h, (1S,3R)-1-(4-Chlorophenyl)-N-(6-(hydroxyamino)-6-oxohexyl)-2,3,4,9-tetrahydro-1H-pyrido[3,4-b]indole-3-carboxamide]",inhibition at 0.5 µM,HDAC1; duplicate,51.3%
"O=C(CCCCCCNC(=O)[C@H]1Cc2c([nH]c3ccccc23)[C@H](c2ccc(Cl)cc2)N1)NO [Compound 13i, (1S,3R)-1-(4-Chlorophenyl)-N-(7-(hydroxyamino)-7-oxoheptyl)-2,3,4,9-tetrahydro-1H-pyrido[3,4-b]indole-3-carboxamide]",inhibition at 0.5 µM,HDAC1; duplicate,66%
same,IC50,[3],> 50 µM
same,IC50,[1],7.55 ± 0.18 µM
same,IC50,[2],7.84 ± 0.26 µM
"COc1ccc([C@@H]2N[C@@H](C(=O)NCCCCCCC(=O)NO)Cc3c2[nH]c2ccccc32)cc1OC [Compound 13j, (1S,3R)-1-(3,4-Dimethoxyphenyl)-N-(7-(hydroxyamino)-7-oxoheptyl)-2,3,4,9-tetrahydro-1H-pyrido[3,4-b]indole-3-carboxamide]",inhibition at 0.5 µM,HDAC1; duplicate,72.5%
